Test system: MS2 coat protein
Assay: apparent Kd, MS2 coat protein; higher = weaker binding; RNA-MaP array; FMN 200 µM where present
Summary of the method: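 The apparent Kd is reported as the median of filtered per-cluster binding-curve fits. To get these curves, designs transcribed by stalled E. coli RNA polymerase on Illumina sequencing-chip clusters were titrated with SNAP-549-labelled MS2 coat protein from 0.7 or 1.5 nM, doubling to 3 µM. Titrations were run without and then with constant ligand in 100 mM Tris-HCl pH 7.5, 80 mM KCl, 4 mM MgCl2, BSA, DTT, yeast tRNA and Tween-20, and green signal was normalised to red-channel RNA signal and control-cluster median Fmax.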

[1] = designed as: ON switch for flavin mononucleotide, no ligand
[2] = ligand present: flavin mononucleotide, designed as: ON switch for flavin mononucleotide
[3] = designed as: OFF switch for flavin mononucleotide, no ligand
[4] = ligand present: flavin mononucleotide, designed as: OFF switch for flavin mononucleotide

Row | Sequence | apparent Kd [1] [µM] | apparent Kd [2] [µM] | apparent Kd [3] [µM] | apparent Kd [4] [µM]
1 | UGUAUUAACGGAGGAUAUCGAUAUCAAACAUGAGGAUCACCCAUGUUGAGGAUCACCCAUGUCCACGAGAAGGCCGGCGUACUC | 0.0303 | 0.03 | – | –
2 | GGAAGGUCAGGAUAUGCGAGGGAGUGGGAAAUAGGAUGGUAGCAGAAGGGACAUGAGGAUCACCCAUGUUAGGA | – | – | 0.031 | 0.0273
3 | AAAUACGUAAAGGACACAUGAGGAUCACCCAUGUUUCUGUUCAAGGAUAUGAGGUGAAUGAUCCGUCAGAAGGUGAACUUGCUU | 0.117 | 0.624 | – | –
4 | GGAUGACAAAGUCAUCCUAAACGAACAUGAGGAUCACCCAUGUAGGAUAUGGUACUCAAAGAGUACCAGAAGGACAUGUGCCUU | – | – | 0.0337 | 0.2
5 | GCGCCAUCGUGAGAUGGCGUAUAUACAUGAGGAUCACCCAUGUAGGAUAUCGAUUGCUUUGCAGUCGAGAAGGGCAUGUAAUUU | – | – | 0.0335 | 0.0439
6 | GAGUAGUUAAAAGGAUAUUGAUUAUUGUAGGAUCAAGAAGGUUUUAACAUGAGGAUCACCCAUGUAGGACUAUUCCUGUGUAUC | 0.0165 | 0.0148 | – | –
7 | UAAUGUUAGCGAGGAUAUCGUUUAUUGAAGUUACGAGAAGGCGCUCUUCUUACAUGAGGAUCACCCAUGUCUGUUUUGCAUGAU | – | 0.0519 | – | –
8 | UUGGACGUCGUAGGAUAUGUAGGAUAUUCCUACAUGAGGAUCACCCAUGUUGACAUGGAAGAAGGACAGAAGGAAGAUGUCCAU | 0.776 | 0.0139 | – | –
9 | CUUUUGUGAGGAUAUCAGUAGUAGAACAAUAGUACUACUACUGAGAAGGCACAUGAGGAUCACCCAUGUACCUC | – | – | 0.0194 | 0.0697
10 | GGAGCACACAUUAACAUGAGGAUCACCCAUGUCUAAAGACAUGAGGAUAUGGAUCCGAAAAGGAUCCAGAAGGCAUGGUGCUCC | 0.207 | 0.0117 | – | –
11 | UUGGUGUCAGGAUAUGCUUAAUGUGUUUUAUUAUAAUAUAUACAUGAGGAUCACCCAUGUAGAAGGGACGUUGU | – | – | 0.0606 | 0.0532
12 | GGCUGGUGACAGCAUCCAUCAAAACAUGAGGAUCACCCAUGUAGAAGGCUGUACGGUUACCGUACAGAGGAUAUACAAUGAUGU | – | – | 0.014 | 0.0239
13 | AGAUGACAAAGUCAUCUCGCGCUGACAUGAGGAUCACCCAUGUAGGAUAUAUUACUCAAAGAGUAAUAGAAGGACAUGUGUCUU | – | – | 0.0299 | 0.0722
14 | AUUAUGACCGAGUUAUACCUCUAAACAUGAGGAUCACCCAUGUAGGAUAUCAGCACGAUAAGUGCUGAGAAGGACAUCUCGGUC | – | – | 0.0172 | 0.027
15 | UGGUACUAGGGAGGAUAUGGGAAGAUACAUGAGGAUCACCCAUGUUUAAGAUUGCCGAGAGGCAACUAGAAGGCCCUAGUACCU | 1.12 | 0.13 | – | –
16 | UUGGGACAUGAGGAUCACCCAUGUAAGGAUAUUGGCGCGCCGGCUCUGUCUGUUCCGCCGAGAAGGUACACGUU | – | – | 0.104 | 0.173
17 | GGUGCGUGUGUGAGGAUAUGCUGGUCCUUGGAUCAGCAGAAGGCACAUGAGGAUCACCCAUGUGGUGUCGUACC | – | – | 0.49 | 0.0248
18 | UUUCUUGGGCAAGGAUAUCCUGUGCGGUUACGGCUCGUGUCUGUCACAUGAGGAUCACCCAUGUGGGAGAAGGUGCCUGCGGUC | – | – | 0.00609 | 0.00678
19 | GGUACCAUCGCAGGAUAUGCUAUCCUUUGGGUAGCAGAAGGGUGAUAACAUGAGGAUCACCCAUGUGGUACCGGGCGUGAGCCC | 0.0971 | 1.21 | – | –
20 | UUACAUACAAAGGUACAUGAGGAUCACCCAUGUUUGUUGGGAAGAAGGGUAACAGUACUACAUUUAUAGGAUAUUUCACAAAUA | 0.0955 | 0.064 | – | –
21 | GCACGACAUGUAGGAUAUCGAGCGCCGGGCGCUCGAGAAGGACAUGAGGAUCACCCAUGUAUUCUGAGUGACCGAGGUCGUUGC | – | – | 0.0479 | 0.431
22 | UUGUUACAUGAGGAUCACCCAUGUGAGGAUAUGGUUCGGUACUGUCCUGUCGCGUACUCCAGAAGGCACAUGUU | – | – | 0.0636 | 0.182
23 | CGAAGAAAGUAGAAGGCAGUCUUAAAAUAGGACUGAGGAUAUACAUGAGGAUCACCCAUGUACUCCUUUAAUAUCUUUGAAAUA | – | – | 0.0055 | 0.00525
24 | AUAUCAAGCAAGGAUAUGCAAAUGGUUAUUUAUGCAGAAGGUGCAACAUGAGGAUCACCCAUGUUUCUGGGUUU | – | – | 0.0644 | 0.101
25 | GCUGGGUCAGGAUAUACAAGAUCGAAAGAUCUGUGAAACGAACAUGAGGAUCACCCAUGUAGAAGGGACUGGGC | – | – | 0.0205 | 0.0332
26 | UAUAUAUAGUAAGGAUAUAUAUUUAUUUUAUAAAUAGAAGGUACAGACAUGAGGAUCACCCAUGUUAUAAUAUGGACAUGUGGA | – | – | 0.0525 | 0.0694
27 | UGAUUGGACAGAGGAUAUACGUGCUAGAGAUACUAGCAAAAUAUCCUCACAUGAGGAUCACCCAUGUAGAAGGCUGUCCAAUCU | – | – | 0.0173 | 0.0851
28 | AAACAUGUCCGAGGAUAUCUGGAAACAUUUUCAAGAGAAGGCGGACAUGAGGAUCACCCAUGUCUCUCCUCAUCAAAUCCAAUU | – | – | 0.00837 | 0.0511

Row | Sequence | apparent Kd [1] [µM] | apparent Kd [2] [µM] | apparent Kd [3] [µM] | apparent Kd [4] [µM]
29 | UUGCGGUAGGAGAAGGACAGAGGCGGAAACACAAACAUGAGGAUCACCCAUGUAGGAUAUCCUACCUAACGCGGAUACCUCCAG | – | – | 0.014 | 0.0396
30 | GGUACUCAGAGAGUACCAAUACGAACAUGAGGAUCACCCAUGUAGGAUAUGCUACUCAAAGAGUAGCAGAAGGACAUGUGCCUA | – | – | 0.0149 | 0.101
31 | AAAAUAAGGCGAGGAUAUCGACAGCAUGUGUGACGAGAAGGCGCGAUAGGUGGGUUCCUUGACAUGAGGAUCACCCAUGUAGAA | – | – | 0.0657 | 0.114
32 | CUAGAAAGGACAGGAUAUCGGGAUCGAACACCCGACAUGAGGAUCACCCAUGUCGCAAAUGAUAGCGAGAAGGGUCGGACACAA | 0.057 | 0.0186 | – | –
33 | ACGGAACAUGAGGAUCACCCAUGUAUCUGAGAUAUGGUCUCACAGGAUAUUCAGAGUUGCCAAUCGGAGAAGGGUGACACCAGA | 0.0785 | 0.0435 | – | –
34 | AUUGUUAAGGUAGGAUAUAGUAAAAUGAUUUAAUUAGAAGGAUCUCACAUGAGGAUCACCCAUGUAAGAGGAUUACCCAUGUAU | – | – | 0.0145 | 0.0132
35 | GUGGCUCCCACAGGAUAUCCACAUGAGGAUCACCCAUGUCUAAUUAACAAAGGAGAAGGGUGGGACAACUCUGGUGACUGAGAG | 0.0289 | 0.00545 | – | –
36 | UACUUGUCAGGAUAUCUUACAUUAACAUCGUAGUUACAAUUGGAGAAGGGACAUGAGGAUCACCCAUGUUUGGC | – | – | 0.0258 | 0.0345
37 | CAGCACUAUCGAGAGGAUAUGCGGUGAUGGACAUGAGGAUCACCCAUGUUAGCGGUAGCAUCACGGCAGAAGGCUCUGCUGCUGC | 0.0288 | 0.0199 | – | –
38 | UUUGUCUGUGUGAGGAUAUACUUGUUUGGGUUUUUGUAGAAGGCACAUGAGGAUCACCCAUGUAUUUUGUUGUG | – | – | 0.0583 | 0.0755
39 | UAUAUAUAGUAAGGAUAUAUAUUUUUUUUAUAAAUAGAAGGUACAGACAUGAGGAUCACCCAUGUUAUAAUAUGGACAUGUGGA | – | – | 0.101 | 0.101
40 | UUUAUUUUGCAAGGAUAUGUUUAAUUUUAGUUUCCUUAAACAUGAGGAUCACCCAUGUUAUACUUACAGAAGGUGCAUAAUUUU | – | – | 0.0906 | 0.0525
41 | UGUAUUAACGGAGGAUAUCGAUAUCAAACAUGAGGAUCACCCAUGUUGAGGAUCACCCAUGUCCAUGAGAAGGCCGGCGUACUC | 0.0418 | 0.0329 | – | –
42 | AGGUAAGACUUAAUUGUGCUGGUGAGAAGGCUGCUGGUUGUGGUCUACAUGAGGAUCACCCAUGUUGAGGAUAUCAUCGGUAUC | – | – | 0.711 | 0.103
43 | ACGUGUAAUACAGGAUAUGUUAUGGAUUAAUCAACCAGUUAUUACGUUUCGACAGAAGGGUAUACAUGAGGAUCACCCAUGUUA | – | – | 0.0223 | 0.0179
44 | AUCAGAUCGUCAGGAUAUACGUCACUGCGUCAGCAGUGUGGUAAGAUCACAUGAGGAUCACCCAUGUAGAAGGGACGAGCUGAU | – | – | 0.0139 | 0.296
45 | AGUAACAGAGGAUAUACUGUUUUAUGUAUUUAUUAUUUUAAACAUGAGGAUCACCCAUGUAGAAGGCUGAAUGA | – | – | 0.0245 | 0.0233
46 | AGUAGAUCAGGAUAUACGUAAAUGGUAAUUAUGUAACUUUUACAUGAGGAUCACCCAUGUAGAAGGGAUCUACA | – | – | 0.0175 | 0.0181
47 | GAUCCUUCUGUUAGGAUAUGCUUUGGGCUUCCGCAGCAGAAGGAACAUGAGGAUCACCCAUGUCCGAUGCCGUC | – | – | 0.0805 | 0.098
48 | AGUGAAUGUACAGGAUAUGCUGGACUUUGUCCAGCAGAAGGGUAUUAACAUGAGGAUCACCCAUGUUCAUUCACCAAAUUUAAU | 0.0388 | 0.0083 | – | –
49 | UAUAUAUAGUAAGGAUAUGUAUAUAUUUUGUAAACAGAAGGUACUGACAUGAGGAUCACCCAUGUUUUAGUGUGGGCAUGUAGA | – | – | 0.0808 | 0.13
50 | CAGUACUGAGGAUAUACAUGAGGAUCACCCAUGUGUCCCGGCUAGGAAACUAGCAAAAGUAGAAGGCAGUACUG | – | – | 0.024 | 0.516
51 | UAAGAAGCACUCGGAACCGGACAAUGAGAAGGCCACGCACAUGAGGAUCACCCAUGUAAAGCUAUGGAGGAUAUCAUGAUGGAA | 0.0809 | 0.00871 | – | –
52 | AAAAAACAUGAGGAUCACCCAUGUAAAAAAAUCGCAGGAUAUACGGUCGCGAAAGCGACCGUAGAAGGGCGAUCCU | 0.251 | 0.0948 | – | –
53 | GCCUGAUCCACUUUAGGCCCAGACAGAAGGGCACACGGUCUAAGUCACAUGAGGAUCACCCAUGUGCAGGAUAUGUCUCGACUC | – | – | 0.00888 | 0.0262
54 | AUUAGCUGAGGAUAUGCAGCUUUGUUCGUCGAGUGAAAAGAACAUGAGGAUCACCCAUGUAGAAGGCAGUUGAC | – | – | 0.0174 | 0.0181
55 | GCGAUUUUGUAAGGAUAUACUCGAGUUUUAAGAGUAGAAGGUACUUACAUGAGGAUCACCCAUGUCUAACGAAAUACUAGUCGC | 0.0105 | 0.00844 | – | –

Source: the EternaBench riboswitch data
